The source made the active and inactive calls. The calls are words filed in the database; no cut-off is given here.
What was measured:
[1] = Induction of PKCtheta/PKCdelta phosphorylation at Ser676/Ser643 in human J-Lat A1 cells assessed as fold change measured after 30 mins; settings: condition hiv infection, 0.5 h
J-Lat A1 [2] = assay: Anti retroviral activity against human J-Lat A1 cells harboring a single copy of latent HIV LTR assessed as HIV reactivation at 10 nM incubated for 24 hrs by flow cytometry analysis; assay type: functional, cell-based
How it was run: (§1)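 J-Lat A1 cells (single latent LTR-GFP copy) treated 24 h at fixed levels (10 nM PEP005, 500 nM SAHA, 2 μM JQ1/GSK343/Prostratin, 10 ng/ml TNF, 5 ng/ml PMA); percentage GFP-positive cells by flow cytometry.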

[3] = Binding affinity of NFkappa B to HIV LTR in human J-Lat A1 cells assessed as reduction in compound induced fold increase at 12 nM in presence of PKC inhibitor by ChIP-qPCR analysis relative to control; design: scale not given: the % may be the effect or the level left; settings: condition hiv infection
How it was run: (§2)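 ChIP-qPCR on J-Lat A1 cells, 1x10^6 per sample, given 12 nM PEP005 with or without a PKCδ/θ inhibitor. Cells fixed in 1% formaldehyde and lysed in SDS/EDTA/Tris pH 8.1 buffer with protease inhibitors. Chromatin sonicated to 200–1500 bp. Immune complexes taken on protein A/G-agarose for 45 min, then reverse cross-linked overnight. NF-κB/p65 binding at HIV LTR read by SYBR qPCR. Data from at least 3 independent experiments in triplicate.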

J-Lat A1 [4] = assay: Cytotoxicity against human J-Lat A1 cells harboring a single copy of latent HIV LTR assessed as cell viability at 2 to 40 nM by Live/Dead dye staining assay; assay type: functional, cell-based; settings: dose 2-40 nM
How it was run: (§3)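 J-Lat A1 cells exposed to PEP005 over 2–40 nM for 24 h; HIV reactivation as GFP expression by flow cytometry, fold versus untreated; viability by Live/Dead dye staining, flow cytometry.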

CD4+ T cell [5] = assay: Induction of pro-inflammatory cytokine TNF-alpha expression in human CD4+ T cells at 6 to 12 nM for 24 to 72 hrs by RT-qPCR analysis; assay type: functional, cell-based; settings: dose 6-12 nM, time 24-72 hrs
How it was run: (§4)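 CD4+ T cells from healthy HIV-negative donors treated with 6 or 12 nM PEP005 for 24 or 72 h; TNF-α, IFN-γ, IL-2 and IL-6 mRNA quantified by RT-qPCR normalized to GAPDH.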

J-Lat A1 [6] = assay: Induction of PKC/NF-Kappa B pathway in human J-Lat A1 cells assessed as upregulation of PKC delta at 12 nM at 1 hr by Western blotting analysis; assay type: cell-based
How it was run: (§5)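 One million J-Lat A1 cells incubated with 12 nM PEP005 up to 6 h; RIPA extracts with protease/phosphatase inhibitors; immunoblots for PKC isoforms, phospho-PKCδ/θ, NF-κB/p65 and phospho-IκBα (Ser32), β (Thr19/Ser23), ε (Ser18/22); band intensities by densitometry, three independent experiments.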

CD4+ T cell [7] = assay: Induction of pro-inflammatory cytokine IFN-gamma expression in human CD4+ T cells at 6 to 12 nM for 24 to 72 hrs by RT-qPCR analysis; assay type: functional, cell-based; settings: dose 6-12 nM, time 24-72 hrs; how it was run: as §4
CD4+ T cell [8] = assay: Induction of cell cycle arrest in human CD4+ T cells assessed as accumulation of cells at S phase at 12 nM for 24 hrs BrdU ELISA analysis; assay type: functional, cell-based
How it was run: (§6)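 U1, J-Lat A1 or healthy-donor CD4+ T cells treated 24 h with 12 nM PEP005; S-phase progression by BrdU incorporation ELISA; doxorubicin […] positive control.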

J-Lat A1 [9] = assay: Anti retroviral activity against human J-Lat A1 cells harboring a single copy of latent HIV LTR assessed as HIV reactivation by flow cytometry analysis; assay type: functional, cell-based; settings: dose 2-40 nM; how it was run: as §3
[10] = Cytotoxicity against human CD4+ T cells assessed as change in CD25 expression at 12 nM for 24 hrs by RT-qPCR analysis; assay type: toxicity, cell-based; settings: cd4+ t cell, 0.012 µM
How it was run: (§7)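 CD4+ T cells purified from uninfected donors, treated 24 h with 12 nM; total RNA extracted and CD38, CD69, CD25 and HLA-DR transcripts measured by RT-qPCR.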

J-Lat A1 [11] = assay: Induction of PKC/NF-Kappa B pathway in human J-Lat A1 cells assessed as upregulation of PKC theta at 12 nM upto 6 hrs by Western blotting analysis; assay type: cell-based; how it was run: as §5
J-Lat A1 [12] = assay: Effect on NF kappaB/p65 expression in human […] at 12 nM upto 6 hrs by Western blotting analysis; assay type: functional, cell-based; how it was run: as §5
U1 [13] = assay: Induction of cell cycle arrest in human U1 cells assessed as accumulation of cells at S phase at 12 nM for 24 hrs BrdU ELISA analysis; assay type: functional, cell-based; how it was run: as §6
[14] = Cytotoxicity against human CD4+ T cells assessed as change in CD38 expression at 12 nM for 24 hrs by RT-qPCR analysis; assay type: toxicity, cell-based; settings: cd4+ t cell, 0.012 µM; how it was run: as §7
[15] = Binding affinity of NFkappa B to HIV LTR in human J-Lat A1 cells assessed as fold increase at 12 nM by ChIP-qPCR analysis; settings: condition hiv infection; how it was run: as §2
[16] = molecular target: T1, Inhibitor of nuclear factor kappa-B kinase subunit beta (Homo sapiens) (UniProt O14920); assay: Induction of IkappaB beta phosphorylation in human […] at 12 nM upto 6 hrs by Western blotting analysis; assay type: cell-based; settings: J-Lat A1; how it was run: as §5
T1 sequence (whole entry): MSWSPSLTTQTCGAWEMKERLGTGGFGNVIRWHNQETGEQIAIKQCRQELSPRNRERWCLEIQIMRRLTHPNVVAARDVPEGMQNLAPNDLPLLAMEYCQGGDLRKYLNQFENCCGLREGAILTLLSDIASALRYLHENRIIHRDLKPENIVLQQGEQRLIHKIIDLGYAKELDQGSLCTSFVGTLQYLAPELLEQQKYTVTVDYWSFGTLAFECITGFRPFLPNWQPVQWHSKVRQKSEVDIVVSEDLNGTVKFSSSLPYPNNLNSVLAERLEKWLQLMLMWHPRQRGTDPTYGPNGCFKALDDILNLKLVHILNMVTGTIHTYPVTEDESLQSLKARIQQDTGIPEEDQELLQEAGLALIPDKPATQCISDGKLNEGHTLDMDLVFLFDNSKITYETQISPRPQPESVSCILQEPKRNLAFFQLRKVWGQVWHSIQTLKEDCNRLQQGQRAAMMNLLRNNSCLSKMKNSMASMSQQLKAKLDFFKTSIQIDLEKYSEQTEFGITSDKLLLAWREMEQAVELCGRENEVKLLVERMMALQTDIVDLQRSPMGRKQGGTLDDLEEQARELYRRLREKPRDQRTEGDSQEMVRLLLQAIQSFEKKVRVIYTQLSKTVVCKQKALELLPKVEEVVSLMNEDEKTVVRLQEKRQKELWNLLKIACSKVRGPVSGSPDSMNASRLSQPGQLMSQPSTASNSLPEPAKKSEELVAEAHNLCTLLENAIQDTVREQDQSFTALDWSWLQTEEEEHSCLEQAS

[17] = Anti retroviral activity against human J-Lat A1 cells harboring a single copy of latent HIV LTR assessed as fold increase in HIV reactivation at 20 nM by flow cytometry analysis; assay type: functional; how it was run: as §3
[18] = Inhibition of PKCtheta/PKCdelta in HIV infected human J-Lat A cells assessed as reduction of HIV latent reactivation treated at 6 nM in presence of PKC inhibitor relative to control; design: species or system J-Lat A1; scale not given: the % may be the effect or the level left; settings: condition hiv infection
How it was run: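 J-Lat A1 cells got 6 nM PEP005 together with 1, 2 or 5 μM PKCθ/δ inhibitor. HIV reactivation was read as GFP expression by RT-qPCR against PEP005-only cells. Data from at least 3 independent experiments in triplicate.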

U1 [19] = assay: Anti retroviral activity against human U1 cells harbouring HIV genomes with Tat gene mutation assessed as fold increase in HIV reactivation at 6 nM by flow cytometry analysis; assay type: functional
[20] = Cytotoxicity against human CD4+ T cells assessed as change in CD69 expression at 12 nM for 24 hrs by RT-qPCR analysis; assay type: toxicity, cell-based; settings: cd4+ t cell, 0.012 µM; how it was run: as §7
J-Lat A1 [21] = assay: Induction of cell cycle arrest in human J-Lat A1 cells assessed as accumulation of cells at S phase at 12 nM for 24 hrs BrdU ELISA analysis; assay type: functional, cell-based; how it was run: as §6
J-Lat A1 [22] = assay: Induction of PKC/NF-Kappa B pathway in human J-Lat A1 cells assessed as upregulation of PKC mu/D at 12 nM upto 6 hrs by Western blotting analysis; assay type: cell-based; how it was run: as §5
CD4+ T cell [23] = assay: Induction of pro-inflammatory cytokine IL-2 expression in human CD4+ T cells at 6 to 12 nM for 24 to 72 hrs by RT-qPCR analysis; assay type: functional, cell-based; settings: dose 6-12 nM, time 24-72 hrs; how it was run: as §4
CD4+ T cell [24] = assay: Induction of pro-inflammatory cytokine IL-6 expression in human CD4+ T cells at 6 to 12 nM for 24 to 72 hrs by RT-qPCR analysis; assay type: functional, cell-based; settings: dose 6-12 nM, time 24-72 hrs; how it was run: as §4
J-Lat A1 [25] = assay: Induction of PKC/NF-Kappa B pathway in human J-Lat A1 cells assessed as upregulation of PKC alpha at 12 nM upto 6 hrs by Western blotting analysis; assay type: cell-based; how it was run: as §5
J-Lat A1 [26] = assay: Anti retroviral activity against human J-Lat A1 cells harboring a single copy of latent HIV LTR assessed as HIV reactivation at 2 uM incubated for 24 hrs by flow cytometry analysis; assay type: functional, cell-based; how it was run: as §1
J-Lat A1 [27] = assay: Anti retroviral activity against PEP005 treated human J-Lat A1 cells harboring a single copy of latent HIV LTR assessed as HIV reactivation at 2 uM followed by 6 nM of PEP005 incubated for 24 hrs by flow cytometry analysis; assay type: functional, cell-based
How it was run: (§8)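 J-Lat A1 cells (RPMI1640, 10% FBS, 37°C, 5% CO2) exposed to 2 μM agent alone or combined with 6 nM PEP005 for 24 h; percentage of GFP-expressing cells by flow cytometry; Bliss independence model for synergy; ≥3 independent experiments in triplicate.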

[28] = Inhibition of PKCtheta/PKCdelta in HIV infected human J-Lat A cells assessed as reduction of PEP005 induced disruption of HIV latency treated at 2.5 nM relative to control; design: species or system J-Lat A1; scale not given: the % may be the effect or the level left; settings: condition hiv infection
J-Lat A1 [29] = assay: Anti retroviral activity against PEP005 treated human J-Lat A1 cells harboring a single copy of latent HIV LTR assessed as HIV reactivation at 2 uM incubated for 24 hrs by flow cytometry analysis; assay type: functional, cell-based; how it was run: as §8
U1 [30] = assay: Anti retroviral activity against PEP005 treated human U1 cells harbouring complete HIV genomes with Tat gene mutation assessed as fold increase in HIV reactivation at 2 uM followed by 6 nM of PEP005 incubated for 24 hrs by flow cytometry analysis; assay type: functional
J-Lat A1 [31] = assay: Anti retroviral activity against human J-Lat A1 cells harboring a single copy of latent HIV LTR assessed as HIV reactivation at 5 ng/ml incubated for 24 hrs by flow cytometry analysis; assay type: functional, cell-based; how it was run: as §1
J-Lat A1 [32] = assay: Anti retroviral activity against human J-Lat A1 cells harboring a single copy of latent HIV LTR assessed as HIV reactivation at 500 nM incubated for 24 hrs by flow cytometry analysis; assay type: functional, cell-based; how it was run: as §1

C/C=C(/C)C(=O)O[C@H]1C(C)=C[C@]23C(=O)[C@@H](C=C(CO)[C@@H](O)[C@]12O)[C@H]1[C@@H](C[C@H]3C)C1(C)C [INGENOL MEBUTATE]
fold change (FC) [1]: 2
Activity (J-Lat A1 [2]): Active
Activity [3]: >70%
Activity (J-Lat A1 [4]): inactive
Activity (CD4+ T cell [5]): inactive
Activity (J-Lat A1 [6]): Active
Activity (CD4+ T cell [7]): inactive
Activity (CD4+ T cell [8]): inactive
Activity (J-Lat A1 [9]): Dose-Dependent Effect
Activity [10]: Non-Toxic
Activity (J-Lat A1 [11]): inactive
Activity (J-Lat A1 [12]): inactive
Activity (U1 [13]): inactive
Activity [14]: Non-Toxic
fold change (FC) [15]: 6
Activity [16]: inactive
fold change (FC) [17]: 7
Activity [18]: >65%
fold change (FC) (U1 [19]): 25
Activity [20]: Non-Toxic
Activity (J-Lat A1 [21]): inactive
Activity (J-Lat A1 [22]): inactive
Activity (CD4+ T cell [23]): inactive
Activity (CD4+ T cell [24]): inactive
Activity (J-Lat A1 [25]): inactive

CC(=O)O[C@@]12C[C@@H](C)[C@@]3(O)[C@@H](C=C(CO)C[C@]4(O)C(=O)C(C)=C[C@@H]34)[C@@H]1C2(C)C
Activity (J-Lat A1 [26]): Active

CCCc1cc(C)[nH]c(=O)c1CNC(=O)c1cc(-c2ccnc(N3CCN(C)CC3)c2)cc2c1cnn2C(C)C
Activity (J-Lat A1 [26]): inactive
Activity (J-Lat A1 [27]): Active

Cc1ccc(S(=O)(=O)/C=C/C#N)cc1
Activity [28]: 50%

Cc1sc2c(c1C)C(c1ccc(Cl)cc1)=N[C@@H](CC(=O)OC(C)(C)C)c1nnc(C)n1-2
Activity (J-Lat A1 [29]): Active
Activity (J-Lat A1 [26]): Active
fold change (FC) (U1 [30]): 250
Activity (J-Lat A1 [27]): Active

CCCCCCCCCCCCCC(=O)O[C@@H]1[C@@H](C)[C@@]2(O)[C@@H](C=C(CO)C[C@]3(O)C(=O)C(C)=C[C@@H]23)[C@@H]2C(C)(C)[C@]12OC(C)=O
Activity (J-Lat A1 [31]): Active

O=C(CCCCCCC(=O)Nc1ccccc1)NO
Activity (J-Lat A1 [32]): Active
